Test results published in ChEMBL document CHEMBL1208778, “Synthesis and anti-cancer activity of chalcone linked imidazolones” (2010).

Assays:
Assay type in all cases: functional
[1] = test system: MDA-MB-435; test: Growth inhibition of human MDA-MB-435 cells
Method in brief: (§1)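 Five-dose testing was run within the NCI (Bethesda) in vitro Anticancer Screen Program on a panel of 53 human tumour cell lines from nine cancer types. Growth inhibition is reported as GI50.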

[2] = test system: PC-3; test: Growth inhibition of human PC3 cells; method in brief: as §1
[3] = Growth inhibition of human Hs 578T cells; method in brief: as §1
[4] = test system: HCT-15; test: Growth inhibition of human HCT15 cells; method in brief: as §1
[5] = test system: SNB-75; test: Growth inhibition of human SNB75 cells
Method in brief: (§2)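 Compounds that passed a preliminary screen were tested at five doses in the NCI (Bethesda) in vitro Anticancer Screen Program against a 53-line human tumour panel spanning leukemia, lung, colon, CNS, melanoma, ovarian, renal, prostate and breast. Growth inhibition is reported as GI50.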

[6] = test system: UACC-257; test: Growth inhibition of human UACC257 cells; method in brief: as §2
[7] = test system: MCF7; test: Cell cycle arrest in human MCF7 cells assessed as accumulation at G1 phase at 10 uM after 24 hrs by FACS analysis
Method in brief: (§3)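 MCF-7 breast carcinoma cells were exposed to 10 µM test compound for 24 h, with DMSO as the vehicle control. Cell-cycle distribution was read by FACS as the percentage of cells in G0, G1, S and G2/M.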

[8] = test system: K562; test: Growth inhibition of human K562 cells; method in brief: as §1
[9] = test system: MCF7; test: Cell cycle arrest in human MCF7 cells assessed as accumulation at G0 phase at 30 uM after 24 hrs by FACS analysis
Method in brief: (§4)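 MCF-7 cells were treated at 30 µM for 24 h alongside a DMSO control. Fractions in G0, G1, S and G2/M phases were measured by FACS, and values are means of three experiments.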

[10] = test system: M14; test: Growth inhibition of human M14 cells; method in brief: as §1
[11] = test system: A549; test: Growth inhibition of human A549 cells; method in brief: as §1
[12] = test system: OVCAR-8; test: Growth inhibition of human OVCAR8 cells; method in brief: as §1
[13] = test system: NCI/ADR-RES; test: Growth inhibition of human NCI/ADR-RES cells; method in brief: as §1
[14] = test system: SNB-19; test: Growth inhibition of human SNB19 cells; method in brief: as §2
[15] = test system: HT-29; test: Growth inhibition of human HT-29 cells; method in brief: as §1
[16] = test system: SK-MEL-2; test: Growth inhibition of human SK-MEL-2 cells; method in brief: as §1
[17] = test system: SW-620; test: Growth inhibition of human SW620 cells; method in brief: as §2
[18] = test system: KM12; test: Growth inhibition of human KM12 cells; method in brief: as §1
[19] = test system: OVCAR-5; test: Growth inhibition of human OVCAR5 cells; method in brief: as §1
[20] = test system: T47D; test: Growth inhibition of human T47D cells; method in brief: as §2
[21] = test system: SK-OV-3; test: Growth inhibition of human SKOV3 cells; method in brief: as §2
[22] = test system: TK-10; test: Growth inhibition of human TK10 cells; method in brief: as §2
[23] = test system: SN12C; test: Growth inhibition of human SN12C cells; method in brief: as §2
[24] = test system: SF-295; test: Growth inhibition of human SF295 cells; method in brief: as §1
[25] = test system: UACC-62; test: Growth inhibition of human UACC62 cells; method in brief: as §2
[26] = test system: MCF7; test: Cell cycle arrest in human MCF7 cells assessed as accumulation at G2/M phase at 30 uM after 24 hrs by FACS analysis; method in brief: as §4
[27] = test system: HCT-116; test: Growth inhibition of human HCT116 cells; method in brief: as §1
[28] = test system: MCF7; test: Growth inhibition of human MCF7 cells; method in brief: as §1
[29] = test system: MCF7; test: Cell cycle arrest in human MCF7 cells assessed as accumulation at G2/M phase at 10 uM after 24 hrs by FACS analysis; method in brief: as §3
[30] = test system: HCC 2998; test: Growth inhibition of human HCC2998 cells; method in brief: as §1
[31] = test system: SK-MEL-5; test: Growth inhibition of human SK-MEL-5 cells; method in brief: as §1
[32] = test system: SF-539; test: Growth inhibition of human SF539 cells; method in brief: as §1
[33] = test system: MCF7; test: Cell cycle arrest in human MCF7 cells assessed as accumulation at G1 phase at 30 uM after 24 hrs by FACS analysis; method in brief: as §4
[34] = test system: NCI-H322M; test: Growth inhibition of human NCI-H322M cells; method in brief: as §1
[35] = test system: UO-31; test: Growth inhibition of human UO31 cells; method in brief: as §2
[36] = test system: A498; test: Growth inhibition of human A498 cells; method in brief: as §1
[37] = test system: MDA-MB-231; test: Growth inhibition of human MDA-MB-231 cells; method in brief: as §1
[38] = test system: MCF7; test: Cell cycle arrest in human MCF7 cells assessed as accumulation at S phase at 30 uM after 24 hrs by FACS analysis; method in brief: as §4
[39] = test system: COLO 205; test: Growth inhibition of human COLO205 cells; method in brief: as §1
[40] = test system: SF-268; test: Growth inhibition of human SF268 cells; method in brief: as §1
[41] = test system: CAKI-1; test: Growth inhibition of human Caki1 cells; method in brief: as §1
[42] = test system: MCF7; test: Cell cycle arrest in human MCF7 cells assessed as accumulation at S phase at 10 uM after 24 hrs by FACS analysis; method in brief: as §3
[43] = test system: BT-549; test: Growth inhibition of human BT549 cells; method in brief: as §1
[44] = test system: NCI-H23; test: Growth inhibition of human NCI-H23 cells; method in brief: as §1
[45] = test system: Malme-3M; test: Growth inhibition of human MALME-3M cells; method in brief: as §1
[46] = test system: SK-MEL-28; test: Growth inhibition of human SK-MEL-28 cells; method in brief: as §1
[47] = test system: RXF 393; test: Growth inhibition of human RXF393 cells; method in brief: as §1
[48] = test system: NCI-H226; test: Growth inhibition of human NCI-H226 cells; method in brief: as §1
[49] = Growth inhibition of human RPMI8266 cells; method in brief: as §1
[50] = test system: LOX IMVI; test: Growth inhibition of human LOXIMVI cells; method in brief: as §1
[51] = test system: NCI-H522; test: Growth inhibition of human NCI-H522 cells; method in brief: as §1
[52] = test system: 786-0; test: Growth inhibition of human 786-0 cells; method in brief: as §1
[53] = test system: ACHN; test: Growth inhibition of human ACHN cells; method in brief: as §1
[54] = test system: U-251; test: Growth inhibition of human U251 cells; method in brief: as §2
[55] = test system: HOP-92; test: Growth inhibition of human HOP92 cells; method in brief: as §1
[56] = test system: MCF7; test: Cell cycle arrest in human MCF7 cells assessed as accumulation at G0 phase at 10 uM after 24 hrs by FACS analysis; method in brief: as §3
[57] = test system: EKVX; test: Growth inhibition of human EKVX cells; method in brief: as §1
[58] = test system: HOP-62; test: Growth inhibition of human HOP62 cells; method in brief: as §1
[59] = test system: OVCAR-3; test: Growth inhibition of human OVCAR-3 cells; method in brief: as §1
[60] = test system: NCI-H460; test: Growth inhibition of human NCI-H460 cells; method in brief: as §1
[61] = test system: OVCAR-4; test: Growth inhibition of human OVCAR4 cells; method in brief: as §1

COc1ccc(-c2cn(-c3cccc(C(=O)/C=C/c4cc(OC)c(OC)c(OC)c4)c3)c(=O)[nH]2)cc1
GI50 [1]: 1860 nM
GI50 [2]: 6220 nM
GI50 [3]: 3390 nM
GI50 [4]: 1380 nM
GI50 [5]: 4590 nM
GI50 [6]: 3040 nM
Activity [7]: 60.66%
GI50 [8]: 1270 nM
Activity [9]: 36.02%
GI50 [10]: 1850 nM
GI50 [11]: 11800 nM
GI50 [12]: 2530 nM
GI50 [13]: 1700 nM
GI50 [14]: 4380 nM
GI50 [15]: 1280 nM
GI50 [16]: 2630 nM
GI50 [17]: 450 nM
GI50 [18]: 1420 nM
GI50 [19]: 2640 nM
GI50 [20]: 3840 nM
GI50 [21]: 4600 nM
GI50 [22]: 3040 nM
GI50 [23]: 3500 nM
GI50 [24]: 4950 nM
GI50 [25]: 2060 nM
Activity [26]: 9.51%
GI50 [27]: 370 nM
GI50 [28]: 440 nM
Activity [29]: 14.08%
GI50 [30]: 1640 nM
GI50 [31]: 2030 nM
GI50 [32]: 2000 nM
Activity [33]: 46.02%
GI50 [34]: 2660 nM
GI50 [35]: 1910 nM
GI50 [36]: 4210 nM
GI50 [37]: 5480 nM
Activity [38]: 8.45%
GI50 [39]: 1840 nM
GI50 [40]: 3210 nM
GI50 [41]: 3050 nM
Activity [42]: 21.47%
GI50 [43]: 2590 nM
GI50 [44]: 1630 nM
GI50 [45]: 1790 nM
GI50 [46]: 2030 nM
GI50 [47]: 1920 nM
GI50 [48]: 35200 nM
GI50 [49]: 920 nM
GI50 [50]: 720 nM
GI50 [51]: 1850 nM
GI50 [52]: 1610 nM
GI50 [53]: 1820 nM
GI50 [54]: 880 nM
GI50 [55]: 14900 nM
Activity [56]: 3.79%
GI50 [57]: 4200 nM
GI50 [58]: 5910 nM
GI50 [59]: 1780 nM
GI50 [60]: 1560 nM
GI50 [61]: 3570 nM
